Test results from ChEMBL document CHEMBL1764993, “Synthesis and biological evaluation of novel irreversible serine protease inhibitors using amino acid based sulfonyl fluorides as an electrophilic trap” (Bioorg Med Chem, 2011).
Calls of active or inactive are those of the source. The calls are words filed in the database; no cut-off is given here.

Key:
[1] = Inhibition of chymotrypsin assessed as p-nitroaniline release after 30 mins pre-incubated with compound for 1 hr before addition of Bz-L-Tyr-pNA as a substrate by calorimetric assay
Procedure, shortened: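 Chymotrypsin (commercial, used as received) pre-incubated 1 h with inhibitor in DMSO in sodium phosphate 0.05 M pH 7.0; aliquot then added to Bz-L-Tyr-pNA. Final: enzyme 1.0 µM, substrate 0.25 mM; DMSO controls. p-Nitroaniline release read at 405 nm for 30 min at rt to give residual activity. Triplicate or quadruplicate.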

Papain (Carica papaya) = target: T1, Papain (Carica papaya) (UniProt P00784); test: Inhibition of papaya papain assessed as p-nitroaniline release at 2.5 uM after 1 hr pre-inhibition using Bz-L-Tyr-pNA as a substrate by calorimetric assay
T1 sequence (whole entry): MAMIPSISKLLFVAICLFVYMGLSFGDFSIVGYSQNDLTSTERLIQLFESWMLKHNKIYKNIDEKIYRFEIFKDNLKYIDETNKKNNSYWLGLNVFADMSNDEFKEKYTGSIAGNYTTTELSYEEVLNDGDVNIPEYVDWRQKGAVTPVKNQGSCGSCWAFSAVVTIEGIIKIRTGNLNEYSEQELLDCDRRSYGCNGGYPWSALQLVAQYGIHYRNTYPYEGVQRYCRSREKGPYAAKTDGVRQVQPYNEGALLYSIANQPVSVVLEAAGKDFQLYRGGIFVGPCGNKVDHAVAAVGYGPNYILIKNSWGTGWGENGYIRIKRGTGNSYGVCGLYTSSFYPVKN

[2] = Inhibition of chymotrypsin assessed as p-nitroaniline release measured for 15 mins using Bz-L-Tyr-pNA as a substrate by Dixon plot analysis
Procedure, shortened: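 Ki from Dixon plots: chymotrypsin (final 0.5 µM) in sodium phosphate 0.05 M pH 7.0 with Bz-L-Tyr-pNA at 0.15–0.25 mM and inhibitor at 7.81, 15.63 or 31.25 µM (final), no preincubation. p-Nitroaniline read directly at 405 nm for 15 min; DMSO controls; quadruplicate.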

[3] = Inhibition of chymotrypsin assessed as p-nitroaniline release at 20 uM measured at every 6 mins for 15 mins using Bz-L-Tyr-pNA as a substrate
Procedure, shortened: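 kinact: chymotrypsin mixed with inhibitor in sodium phosphate 0.05 M pH 7.0; aliquots moved into Bz-L-Tyr-pNA wells at 0–5 min, then all read at 405 nm for 15 min. Final enzyme 0.5 µM, substrate 250 µM, inhibitor 20 µM. Residual activity plotted against preincubation time.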

| Compound | Activity [1] | Activity (Papain (Carica papaya)) | Ki ([2]; read-out: Ki) [µM] | Kinact [3] [min⁻¹] | Ki [2] |
| --- | --- | --- | --- | --- | --- |
| CC(C)[C@@H](CS(=O)(=O)F)NC(=O)OCC1c2ccccc2-c2ccccc21 | Active | – | – | – | – |
| O=C(NCCS(=O)(=O)F)OCc1ccccc1 | Active | Active | – | – | – |
| O=S(=O)(F)Cc1ccccc1 [PHENYLMETHYLSULFONYLFLUORIDE] | – | – | 13 | 0.32 | – |
| CC(C)C[C@@H](CS(=O)(=O)F)NC(=O)OCc1ccccc1 | Active | Active | – | – | – |
| O=C(N[C@@H](Cc1ccccc1)CS(=O)(=O)F)OCc1ccccc1 | Active | Active | – | – | – |
| C[C@@H](CS(=O)(=O)F)NC(=O)OCc1ccccc1 | Active | Active | – | – | Not Active |
